Structures are written as SMILES.

Format in all cases: functional
For assay [1], the system named is Cavia porcellus. The assay can be described thus: Antitussive activity in guinea pig assessed as inhibition of citric acid-induced coughing at 0.26 mmol/kg, ip administered as single dose after 30 mins. The note with it: 0.5 h. In a few lines: (§1)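 Unrestrained conscious Dunkin-Hartley guinea pigs, randomised, given a single ip dose in DMSO. 30 min later, 8-min 0.5 M citric acid aerosol (0.5 mL/min) in an airtight chamber. Cough sounds recorded and episodes counted. % inhibition vs vehicle group (n = 4-8); one-way ANOVA with Bonferroni tests.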

Assay [2] concerns Cavia porcellus. As to the kind of experiment: Antitussive activity in guinea pig assessed as inhibition of citric acid-induced coughing at 0.26 mmol/kg, po administered as single dose after 30 mins. Also on record: scale not given: the % may be the effect or the level left. In a few lines:
(§2)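 Unrestrained conscious Dunkin-Hartley guinea pigs, randomised, given a single oral dose of 100 mg/kg in Tween 80/saline (5:95). 30 min later, 8-min 0.5 M citric acid aerosol (0.5 mL/min) in an airtight chamber. Cough episodes counted from recorded sounds. % inhibition vs vehicle group (n = 4-8); ANOVA with Bonferroni tests.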

The subject of assay [3] is Cavia porcellus. As to the kind of experiment: Antitussive activity in guinea pig assessed as inhibition of citric acid-induced coughing at 0.25 umol, intracerebroventricularly administered as single dose after 3 mins relative to control. In outline: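 Unrestrained conscious Dunkin-Hartley guinea pigs with a 22-gauge guide cannula in the lateral ventricle, placed stereotaxically under anaesthesia, recovered 4 days. Single icv dose in 10 µL of Tween 80/saline (5:95). 3 min later, 8-min 0.5 M citric acid aerosol (0.5 mL/min) in an airtight chamber. Cough sounds recorded and episodes counted. % inhibition vs vehicle group; one-way ANOVA with Bonferroni tests.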

Assay [4] relates to Cavia porcellus. The assay can be described thus: Antitussive activity in guinea pig assessed as inhibition of citric acid-induced coughing at 0.33 mmol/kg, po administered as single dose after 30 mins. Also on record: scale not given: the % may be the effect or the level left. In outline: as §2
The subject of assay [5] is Cavia porcellus. The assay can be described thus: Antitussive activity in guinea pig assessed as inhibition of citric acid-induced coughing at 0.33 mmol/kg, ip administered as single dose after 30 mins. The note with it: 0.5 h. In outline:
as §1

What is called inhibition in vivo is how much of the control response was suppressed. In the case of `CC[C@H]1[C@H]2[C@@H](CCCN3[C@H]2CC[C@H]3[C@@H]2C[C@H](C)C(=O)O2)O[C@]12C=C(C)C(=O)O2` [STEMONININE], in the assay with Cavia porcellus [1], the inhibition in vivo at 260 µmol/kg is 90%. Moreover, the Activity in the assay on Cavia porcellus [2] is reported as 70%. For the same compound, in the assay on Cavia porcellus [3], the “inhibition (INH)” value was found to be 10%.

In the case of `CC[C@H]1[C@H]2[C@@H](CCCN3C([C@@H]4C[C@H](C)C(=O)O4)=CC(=O)[C@@]23OC)O[C@]12C=C(C)C(=O)O2`, the “inhibition (INH)” value with Cavia porcellus [3] came out at 10%.

In the case of `CC[C@H]1[C@H]2[C@@H](CCCN3C(=O)CC[C@@H]23)O[C@]12C=C(C)C(=O)O2` [STEMONINOAMIDE], the Activity in the assay on Cavia porcellus [4] is listed as 70%. Besides, the inhibition in vivo at 330 µmol/kg in the assay on Cavia porcellus [5] was determined as 90%. Also, the “inhibition (INH)” value with Cavia porcellus [3] is 10%.

In the case of `CC[C@H]1[C@H]2[C@@H](CCCN3C([C@@H]4C[C@H](C)C(=O)O4)=CC(=O)[C@@]23O)O[C@]12C=C(C)C(=O)O2` [STEMOENONINE], the “inhibition (INH)” value in the assay with Cavia porcellus [3] is 10%.
